# Laboratory results as given in ChEMBL document CHEMBL2062435, “Synthesis and in vitro antibacterial activity of gemifloxacin derivatives containing a substituted benzyloxime moiety” (2012).
# Legend:
# Type in all cases: functional
# Klebsiella pneumoniae [1] = experiment: Antimicrobial activity against Klebsiella pneumoniae 10-2 after 18-24 hrs by two-fold serial dilution method
# Summary of the method: (§1)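 Agar-medium twofold serial dilution against Gram-positive and Gram-negative strains; MIC taken as the lowest compound concentration giving complete inhibition of bacterial growth after incubation at 35 °C for 18-24 h.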
# Escherichia coli [2] = experiment: Antimicrobial activity against extended spectrum beta-lactamases-producing Escherichia coli 10-4 after 18-24 hrs by two-fold serial dilution method; summary of the method: as §1
# [3] = tested on: Staphylococcus epidermidis; experiment: Ratio of levofloxacin MIC to compound MIC for extended spectrum beta-lactamases-producing methicillin-sensitive Staphylococcus epidermidis 10-15 after 18-24 hrs by two-fold serial dilution method
# Summary of the method: (§2)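 MICs were determined by the standard twofold serial dilution method on agar media against the test strains, with levofloxacin run as a reference. MIC is the lowest concentration giving complete inhibition of bacterial growth after 18–24 h incubation at 35 °C. The ratio is levofloxacin MIC divided by test-compound MIC.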
# Enterococcus faecalis [4] = experiment: Ratio of gemifloxacin MIC to compound MIC for Enterococcus faecalis 10-7 after 18-24 hrs by two-fold serial dilution method
# Staphylococcus aureus [5] = experiment: Ratio of gemifloxacin MIC to compound MIC for Staphylococcus aureus ATCC […] after 18-24 hrs by two-fold serial dilution method
# Klebsiella pneumoniae [6] = experiment: Antimicrobial activity against extended spectrum beta-lactamases-producing Klebsiella pneumoniae 10-2 after 18-24 hrs by two-fold serial dilution method; summary of the method: as §1
# Enterococcus faecium [7] = experiment: Antimicrobial activity against Enterococcus faecium 10-9 after 18-24 hrs by two-fold serial dilution method; summary of the method: as §1
# Enterococcus faecalis [8] = experiment: Ratio of levofloxacin MIC to compound MIC for Enterococcus faecalis 10-6 after 18-24 hrs by two-fold serial dilution method
# Escherichia coli [9] = experiment: Antimicrobial activity against Escherichia coli ATCC 25922 after 18-24 hrs by two-fold serial dilution method; summary of the method: as §1
# Streptococcus pneumoniae [10] = experiment: Antimicrobial activity against extended spectrum beta-lactamases-producing Streptococcus pneumoniae 10-4 after 18-24 hrs by two-fold serial dilution method; summary of the method: as §1
# [11] = tested on: Staphylococcus epidermidis; experiment: Ratio of gemifloxacin MIC to compound MIC for extended spectrum beta-lactamases-producing methicillin-sensitive Staphylococcus epidermidis 10-13 after 18-24 hrs by two-fold serial dilution method
# Enterococcus faecalis [12] = experiment: Ratio of levofloxacin MIC to compound MIC for Enterococcus faecalis 10-7 after 18-24 hrs by two-fold serial dilution method
# Pseudomonas aeruginosa [13] = experiment: Antimicrobial activity against extended spectrum beta-lactamases-producing Pseudomonas aeruginosa 10-9 after 18-24 hrs by two-fold serial dilution method; summary of the method: as §1
# Pseudomonas aeruginosa [14] = experiment: Antimicrobial activity against Pseudomonas aeruginosa 10-12 after 18-24 hrs by two-fold serial dilution method; summary of the method: as §1
# Staphylococcus aureus [15] = experiment: Antimicrobial activity against extended spectrum beta-lactamases-producing methicillin-resistant Staphylococcus aureus 10-15 after 18-24 hrs by two-fold serial dilution method
# Summary of the method: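 Agar twofold serial dilution MIC against clinical isolates. MIC was taken as the lowest concentration giving complete inhibition of bacterial growth after incubation at 35 °C for 18-24 h.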
# Escherichia coli [16] = experiment: Antimicrobial activity against Escherichia coli 10-2 after 18-24 hrs by two-fold serial dilution method; summary of the method: as §1
# Staphylococcus aureus [17] = experiment: Antimicrobial activity against extended spectrum beta-lactamases-producing methicillin-sensitive Staphylococcus aureus 10-13 after 18-24 hrs by two-fold serial dilution method; summary of the method: as §1
# Enterococcus faecium [18] = experiment: Ratio of levofloxacin MIC to compound MIC for Enterococcus faecium 10-5 after 18-24 hrs by two-fold serial dilution method
# Streptococcus pneumoniae [19] = experiment: Antimicrobial activity against extended spectrum beta-lactamases-producing Streptococcus pneumoniae 10-1 after 18-24 hrs by two-fold serial dilution method; summary of the method: as §1
# Klebsiella pneumoniae [20] = experiment: Antimicrobial activity against extended spectrum beta-lactamases-producing Klebsiella pneumoniae 10-1 after 18-24 hrs by two-fold serial dilution method; summary of the method: as §1
# Enterococcus faecalis [21] = experiment: Ratio of gemifloxacin MIC to compound MIC for Enterococcus faecalis 10-5 after 18-24 hrs by two-fold serial dilution method
# [22] = tested on: Staphylococcus epidermidis; experiment: Ratio of gemifloxacin MIC to compound MIC for extended spectrum beta-lactamases-producing methicillin-sensitive Staphylococcus epidermidis 10-15 after 18-24 hrs by two-fold serial dilution method
# Staphylococcus aureus [23] = experiment: Ratio of gemifloxacin MIC to compound MIC for extended spectrum beta-lactamases-producing methicillin-sensitive Staphylococcus aureus 10-14 after 18-24 hrs by two-fold serial dilution method
# Klebsiella pneumoniae [24] = experiment: Antimicrobial activity against Klebsiella pneumoniae 10-3 after 18-24 hrs by two-fold serial dilution method; summary of the method: as §1
# Staphylococcus aureus [25] = experiment: Antimicrobial activity against Staphylococcus aureus ATCC […] after 18-24 hrs by two-fold serial dilution method; summary of the method: as §1
# Enterococcus faecalis [26] = experiment: Ratio of gemifloxacin MIC to compound MIC for Enterococcus faecalis 10-6 after 18-24 hrs by two-fold serial dilution method
# Staphylococcus aureus [27] = experiment: Ratio of levofloxacin MIC to compound MIC for extended spectrum beta-lactamases-producing methicillin-sensitive Staphylococcus aureus 10-13 after 18-24 hrs by two-fold serial dilution method; summary of the method: as §2
# Pseudomonas aeruginosa [28] = experiment: Antimicrobial activity against extended spectrum beta-lactamases-producing Pseudomonas aeruginosa 10-18 after 18-24 hrs by two-fold serial dilution method; summary of the method: as §1
# Streptococcus pneumoniae [29] = experiment: Ratio of levofloxacin MIC to compound MIC for extended spectrum beta-lactamases-producing Streptococcus pneumoniae 10-1 after 18-24 hrs by two-fold serial dilution method
# Pseudomonas aeruginosa [30] = experiment: Antimicrobial activity against extended spectrum beta-lactamases-producing Pseudomonas aeruginosa 10-5 after 18-24 hrs by two-fold serial dilution method; summary of the method: as §1
# [31] = tested on: Staphylococcus epidermidis; experiment: Antimicrobial activity against methicillin-resistant Staphylococcus epidermidis clinical isolate after 18-24 hrs by two-fold serial dilution method
# Streptococcus pneumoniae [32] = experiment: Ratio of gemifloxacin MIC to compound MIC for extended spectrum beta-lactamases-producing Streptococcus pneumoniae 10-1 after 18-24 hrs by two-fold serial dilution method
# Enterococcus faecalis [33] = experiment: Ratio of levofloxacin MIC to compound MIC for Enterococcus faecalis 10-5 after 18-24 hrs by two-fold serial dilution method
# Pseudomonas aeruginosa [34] = experiment: Antimicrobial activity against extended spectrum beta-lactamases-producing Pseudomonas aeruginosa 10-20 after 18-24 hrs by two-fold serial dilution method; summary of the method: as §1
# Enterococcus faecium [35] = experiment: Ratio of gemifloxacin MIC to compound MIC for Enterococcus faecium 10-9 after 18-24 hrs by two-fold serial dilution method
# Pseudomonas aeruginosa [36] = experiment: Antimicrobial activity against extended spectrum beta-lactamases-producing Pseudomonas aeruginosa 10-15 after 18-24 hrs by two-fold serial dilution method; summary of the method: as §1
# Staphylococcus aureus [37] = experiment: Ratio of levofloxacin MIC to compound MIC for extended spectrum beta-lactamases-producing methicillin-sensitive Staphylococcus aureus 10-14 after 18-24 hrs by two-fold serial dilution method; summary of the method: as §2
# Enterococcus faecium [38] = experiment: Antimicrobial activity against Enterococcus faecium 10-5 after 18-24 hrs by two-fold serial dilution method; summary of the method: as §1
# Enterococcus faecium [39] = experiment: Ratio of gemifloxacin MIC to compound MIC for Enterococcus faecium 10-5 after 18-24 hrs by two-fold serial dilution method
# Klebsiella pneumoniae [40] = experiment: Antimicrobial activity against extended spectrum beta-lactamases-producing Klebsiella pneumoniae 10-3 after 18-24 hrs by two-fold serial dilution method; summary of the method: as §1
# Enterococcus faecalis [41] = experiment: Antimicrobial activity against Enterococcus faecalis 10-6 after 18-24 hrs by two-fold serial dilution method; summary of the method: as §1
# Enterococcus faecalis [42] = experiment: Antimicrobial activity against Enterococcus faecalis 10-7 after 18-24 hrs by two-fold serial dilution method; summary of the method: as §1
structure (smiles),measurement,setting,value
COc1ccc(OC)c(CO/N=C2\CN(c3nc4c(cc3F)c(=O)c(C(=O)O)cn4C3CC3)CC2CN)c1.CS(=O)(=O)O (racemic),MIC,Klebsiella pneumoniae [1],> 128 µg/mL
same,MIC,Escherichia coli [2],> 128 µg/mL
same,Ratio,[3],8
same,Ratio,Enterococcus faecalis [4],2
same,Ratio,Staphylococcus aureus [5],2
same,MIC,Klebsiella pneumoniae [6],> 128 µg/mL
same,MIC,Enterococcus faecium [7],4 µg/mL
same,Ratio,Enterococcus faecalis [8],8
same,MIC,Escherichia coli [9],0.06 µg/mL
same,MIC,Streptococcus pneumoniae [10],0.015 µg/mL
same,Ratio,[11],2
same,Ratio,Enterococcus faecalis [12],8
same,MIC,Pseudomonas aeruginosa [13],> 128 µg/mL
same,MIC,Pseudomonas aeruginosa [14],> 128 µg/mL
same,MIC,Staphylococcus aureus [15],0.125 µg/mL
same,MIC,Escherichia coli [16],> 128 µg/mL
same,MIC,Staphylococcus aureus [17],0.03 µg/mL
same,Ratio,Enterococcus faecium [18],8
same,MIC,Streptococcus pneumoniae [19],0.06 µg/mL
same,MIC,Klebsiella pneumoniae [20],> 128 µg/mL
same,Ratio,Enterococcus faecalis [21],2
same,Ratio,[22],2
same,Ratio,Staphylococcus aureus [23],2
same,MIC,Klebsiella pneumoniae [24],> 128 µg/mL
same,MIC,Staphylococcus aureus [25],< 0.008 µg/mL
same,Ratio,Enterococcus faecalis [26],2
same,Ratio,Staphylococcus aureus [27],8
same,MIC,Pseudomonas aeruginosa [28],> 128 µg/mL
same,Ratio,Streptococcus pneumoniae [29],8
same,MIC,Pseudomonas aeruginosa [30],> 128 µg/mL
same,MIC50,[31],0.25 µg/mL
same,MIC90,[31],4 µg/mL
same,Ratio,Streptococcus pneumoniae [32],2
same,Ratio,Enterococcus faecalis [33],8
same,MIC,Pseudomonas aeruginosa [34],> 128 µg/mL
same,Ratio,Enterococcus faecium [35],2
same,MIC,Pseudomonas aeruginosa [36],> 128 µg/mL
same,Ratio,Staphylococcus aureus [37],8
same,MIC,Enterococcus faecium [38],4 µg/mL
same,Ratio,Enterococcus faecium [39],2
same,MIC,Klebsiella pneumoniae [40],> 128 µg/mL
same,MIC,Enterococcus faecalis [41],4 µg/mL
same,MIC,Enterococcus faecalis [42],0.25 µg/mL
